Tested on: not listed separately
Experiment: pKa value of the compound
Type: physicochemical

Compound | pKa
CN1CCC=C(c2nc(-c3cn(C)c4ccccc34)no2)C1 | 7.2

Tested on: not listed separately
Experiment: pKa value of the compound.
Type: physicochemical

Compound | pKa
Cn1cc(-c2noc(CN)n2)c2ccccc21 | 6.4
CNCc1nc(-c2cn(C)c3ccccc23)no1 | 6.5
Cn1cc(-c2noc(C3=CCCNC3)n2)c2ccccc21 | 7.9
CNCCc1nc(-c2cn(C)c3ccccc23)no1 | 8.8
CN(C)CCc1nc(-c2cn(C)c3ccccc23)no1 | 7.7
CN(C)Cc1nc(-c2cn(C)c3ccccc23)no1 | 5.6

Target: T1, Serotonin 3 (5-HT3) receptor (Rattus norvegicus, UniProt P35563+Q9JJ16)
T1 sequence (P35563 whole entry): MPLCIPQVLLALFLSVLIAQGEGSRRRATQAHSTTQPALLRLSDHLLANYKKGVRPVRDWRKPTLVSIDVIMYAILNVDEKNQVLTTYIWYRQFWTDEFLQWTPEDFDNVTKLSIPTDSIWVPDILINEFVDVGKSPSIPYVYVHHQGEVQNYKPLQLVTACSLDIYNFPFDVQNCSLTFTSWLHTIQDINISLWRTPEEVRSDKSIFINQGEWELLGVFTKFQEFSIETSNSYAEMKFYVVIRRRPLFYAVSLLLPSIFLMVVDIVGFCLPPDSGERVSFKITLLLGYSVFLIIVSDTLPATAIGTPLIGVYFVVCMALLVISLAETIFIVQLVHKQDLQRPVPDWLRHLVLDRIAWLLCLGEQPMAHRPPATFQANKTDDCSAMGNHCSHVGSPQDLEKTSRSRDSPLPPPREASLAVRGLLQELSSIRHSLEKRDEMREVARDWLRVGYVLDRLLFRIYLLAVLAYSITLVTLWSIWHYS
T1 sequence (Q9JJ16 whole entry): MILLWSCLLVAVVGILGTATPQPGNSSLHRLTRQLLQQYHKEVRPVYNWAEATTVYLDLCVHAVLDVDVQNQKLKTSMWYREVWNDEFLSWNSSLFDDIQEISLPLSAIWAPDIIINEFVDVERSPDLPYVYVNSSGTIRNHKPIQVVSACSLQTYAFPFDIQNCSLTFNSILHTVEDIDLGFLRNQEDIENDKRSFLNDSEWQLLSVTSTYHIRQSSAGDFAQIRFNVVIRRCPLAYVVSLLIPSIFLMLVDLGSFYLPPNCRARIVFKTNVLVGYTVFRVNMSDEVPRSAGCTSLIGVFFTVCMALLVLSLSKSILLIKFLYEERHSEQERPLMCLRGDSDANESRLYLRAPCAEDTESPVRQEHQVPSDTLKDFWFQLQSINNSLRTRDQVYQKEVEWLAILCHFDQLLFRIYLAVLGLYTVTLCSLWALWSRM
Experiment: Compound was evaluated for the displacement of [3H]-Q-ICS 205-930 binding to 5-hydroxytryptamine 3 receptor in rat brain membranes
Type: cell membranes
Summary of the method: (§1)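 Rat cortical membranes from male Sprague-Dawley rats (250-300 g): sucrose homogenization, differential centrifugation, washed in 2.5 mM Hepes, made fresh on the day. About 400 µg protein incubated on ice (4 °C, 15 min) with 0.5-0.7 nM [3H]Q-ICS 205-930 in 10 mM Hepes pH 7.1 containing pargyline and ascorbate. Nonspecific binding defined with 10 µM MDL 72222.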

Compound | IC50 [nM]
Cc1[nH]c2ccc(O)cc2c1CCN | 646
CN1[C@@H]2CC[C@H]1C[C@@H](OC(=O)c1cc(Cl)cc(Cl)c1)C2 [BEMESETRON] | 21.9

Target: T1, Serotonin 3 (5-HT3) receptor
Experiment: Displacement of [3H]-Q-ICS 205-930 binding to 5-hydroxytryptamine 3 receptor recognition sites in rat brain membranes.
Type: cell membranes
Summary of the method: as §1

Compound | IC50 [nM]
c1ccc2c(-c3noc(C4CN5CCC4CC5)n3)c[nH]c2c1 (centres undefined) | 2.69
c1ccc2cc(-c3noc(C4CN5CCC4CC5)n3)ccc2c1 (centres undefined) | 1480
CN1CCCC(c2nc(-c3cn(C)c4ccccc34)no2)C1 (centres undefined) | 12.9
Cn1cc(-c2noc(C3CN4CCC3CC4)n2)c2ccccc21 (centres undefined) | 1.38
Cn1cc(-c2noc(CCN3CCCCC3)n2)c2ccccc21 | 372
CN1CCC(c2nc(-c3cn(C)c4ccccc34)no2)CC1 | 13.2
CN1CCC=C(c2csc(-c3cn(C)c4ccccc34)n2)C1 | 5890
Cn1cc(-c2nc(C3CN4CCC3CC4)no2)c2ccccc21 (centres undefined) | 29.5
c1ccc(-c2noc(C3CN4CCC3CC4)n2)cc1 (centres undefined) | 200
CN1CC2CCC1C(c1nc(-c3cn(C)c4ccccc34)no1)C2 (stereo in doubt; 12y) | 224
Cn1cc(-c2noc(CN)n2)c2ccccc21 | 282
Cn1cc(-c2noc(CC3CN4CCC3CC4)n2)c2ccccc21 (centres undefined) | 55
Cn1cc(-c2noc(C3CN4CCC3C4)n2)c2ccccc21 (stereo in doubt; 12u) | 7.59
C=CCn1cc(-c2noc(C3CN4CCC3CC4)n2)c2ccccc21 (centres undefined) | 21.9
COc1ccc(-c2noc(C3CN4CCC3CC4)n2)cc1 (centres undefined) | 1580
COc1ccccc1-c1noc(C2CN3CCC2CC3)n1 (centres undefined) | 155
CNCc1nc(-c2cn(C)c3ccccc23)no1 | 1000
CN1C2CCC1CC(c1nc(-c3cn(C)c4ccccc34)no1)C2 (centres undefined) | 191
Oc1ccc(-c2noc(C3CN4CCC3CC4)n2)cc1 (centres undefined) | 148
c1cncc(-c2noc(C3CN4CCC3CC4)n2)c1 (centres undefined) | 2950
Oc1cccc(-c2noc(C3CN4CCC3CC4)n2)c1 (centres undefined) | 81.3
Cn1cc(-c2noc(C34CCN(CC3)CC4)n2)c2ccccc21 | 4.27
COc1cccc(-c2noc(C3CN4CCC3CC4)n2)c1 (centres undefined) | 12.6
Cn1cc(-c2noc(C3CN4CCC3C4)n2)c2ccccc21 (stereo in doubt; 12v) | 1.05
c1ccc2c(-c3noc(C4CN5CCC4CC5)n3)[nH]nc2c1 (centres undefined) | 17.8

Compound | IC50 [nM]
Cn1cc(-c2noc(C3=CCCNC3)n2)c2ccccc21 | 468
Cn1c(-c2noc(C3CN4CCC3CC4)n2)cc2ccccc21 (centres undefined) | 676
Cc1ccc2c(c1)c(-c1noc(C3CN4CCC3CC4)n1)cn2C (centres undefined) | 331
c1ccc2c(-c3noc(C4CN5CCC4CC5)n3)cccc2c1 (centres undefined) | 63.1
Oc1ccccc1-c1noc(C2CN3CCC2CC3)n1 (centres undefined) | 41.7
Cc1cccc2c(-c3noc(C4CN5CCC4CC5)n3)cn(C)c12 (centres undefined) | 95.5
Cn1cc(-c2noc(CCN)n2)c2ccccc21 | 67.6
Cn1cc(-c2noc(C3CN4CCC3CC4)n2)c2cc(F)ccc21 (centres undefined) | 45.7
Cn1cc(-c2noc(C3CC4CCN3CC4)n2)c2ccccc21 (centres undefined) | 129
Cn1cc(-c2noc(C3CC[N+](C)(C)CC3)n2)c2ccccc21 | 35.5
Cn1cc(-c2nsc(C3CC4CCN3C4)n2)c2ccccc21 (stereo in doubt; 26) | 14.1
Cn1cc(-c2nsc(C3CC4CCN3C4)n2)c2ccccc21 (stereo in doubt; 27) | 20.4
CN1CCC=C(c2nc(-c3cn(C)c4ccccc34)no2)C1 | 209
Cn1cc(-c2noc(C3CC4CCC3NC4)n2)c2ccccc21 (stereo in doubt; 12t) | 13.2
Cn1cc(-c2noc(C3CC4CCC3NC4)n2)c2ccccc21 (stereo in doubt; 12s) | 89.1
c1ccc2[nH]c(-c3noc(C4CN5CCC4CC5)n3)cc2c1 (centres undefined) | 692
CN1CC=C(c2nnc(-c3cn(C)c4ccccc34)o2)CC1 | 501
CNCCc1nc(-c2cn(C)c3ccccc23)no1 | 85.1
CN(C)CCCc1nc(-c2cn(C)c3ccccc23)no1 | 191
CN1CC2CCC1C(c1nc(-c3cn(C)c4ccccc34)no1)C2 (stereo in doubt; 12z) | 85.1
CN(C)CCc1nc(-c2cn(C)c3ccccc23)no1 | 13.8
Cn1cc(-c2noc(C[N+](C)(C)C)n2)c2ccccc21 | 0.708
c1ccc2ncc(-c3noc(C4CN5CCC4CC5)n3)cc2c1 (centres undefined) | 1510
Cn1cc(-c2noc(C3CCC[N+](C)(C)C3)n2)c2ccccc21 (centres undefined) | 34.7
CN(C)Cc1nc(-c2cn(C)c3ccccc23)no1 | 166

Reference: ChEMBL document CHEMBL1125715, “Novel 5-HT3 antagonists. Indole oxadiazoles” (J Med Chem, 1991)
